Shown are actives, neighbours in structure and some others; about 2% of the full set was active somewhere.
LEDGF integ inh: blocks HIV-1 LEDGF/p75-dependent DNA integration; 370,000 compounds, 0.64% hits; TR-FRET IN-LEDGF/p75 DNA integration, Eu/Cy5; inhibition, % at 3.7 µM; AID 743269;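 active = inhibition above the screen-wide mean plus 3 SD, cut at about 13% in these data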;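 also: signal is the Cy5 over europium emission ratio at 671 and 618 nm; 0% = plate median of compound wells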
UHRF1 MBD2 ctr: blocks human UHRF1 binding to methylated DNA | Q96T88 | UHRF1 binding to methylated oligo, TR-FRET | inhibition, % at 4.4 µM | 370,000 compounds, 0.75% hits | AID 687016; in the data active = inhibition above about 21%;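 also: UHRF1 SRA domain binding a hemimethylated CpG hairpin DNA probe; 0% = median of test compound wells and 100% = reference inhibitor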
TDP2 absorb: blocks human TDP2 phosphodiesterase activity; recombinant TDP2, T5PNP hydrolysis, p-nitrophenol absorbance 415 nm; inhibition, % at 12.8 µM; 370,000 compounds, 0.34% hits; AID 720702; O95551;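 active = inhibition above the mean of all tested compounds plus 3 SD, set per campaign, cut at about 25% in these data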;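 also: 0% = DMSO with enzyme and 100% = buffer with substrate but no TDP2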
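Test system: Human TDP2 enzyme | Reagent: 5 mM T5PNP | Compound dosing: 12.8 µM single point, 1% DMSO | Incubation: Enzyme reaction with compound for 2 h at 37 °C | Technique: p-Nitrophenol epi absorbance | Read-out: % inhibition relative to enzyme-containing and enzyme-free wells | Benchmarks: High control without enzyme, low control DMSO plus TDP2 | Replicates: Singlicate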
MBD2 inh: MBD2-methylated oligo binding inhibition; Q9UBB5; TR-FRET, MBD2 binding to methylated oligonucleotide; inhibition, % at 4.4 µM; 370,000 compounds, 0.31% hits; in the data active = inhibition above about 13%
ARFGAP1 inh: inhibitors of rat ARFGAP1 | Q62848 | Arfgap1-stimulated ARF1 GTP hydrolysis, GDP FP detection | inhibition, % at 16.5 µM | 360,000 compounds, 0.26% hits;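 active = inhibition above a per-plate limit, mean inhibition of low control wells plus 3 SD, cut at about 25% in these data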;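 also: 0% = DMSO wells with enzyme and 100% = wells lacking Arfgap1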
Target sequence (Q62848 1-136 limits assumed): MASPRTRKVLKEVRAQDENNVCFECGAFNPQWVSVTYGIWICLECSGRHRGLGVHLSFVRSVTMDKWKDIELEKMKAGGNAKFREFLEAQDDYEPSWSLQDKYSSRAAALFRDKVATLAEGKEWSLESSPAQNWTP
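System: truncated rat Arfgap1 GAP domain / Medium: HEPES-based buffer, pH 7.5 / Also added: N-terminally truncated human ARF1-GTP substrate / Incubation: enzyme reaction 120 min at 25 °C after 20 min preincubation / Measured by: FP of antibody-bound GDP Alexa 633 tracer, ex 620/em 688 nm / Replicates: singlicate, each compound tested once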
ASAP1 GAP inh: inhibitors of human ASAP1 ArfGAP activity | ASAP1-stimulated ARF1 GTP hydrolysis, GDP FP detection | 360,000 compounds, 0.19% hits | inhibition, % at 16.5 µM | Q9ULH1; in the data active = inhibition above about 25%;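 also: 0% = vehicle with enzyme and substrate and 100% = no enzyme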
Target sequence (Q9ULH1 325-724 limits assumed): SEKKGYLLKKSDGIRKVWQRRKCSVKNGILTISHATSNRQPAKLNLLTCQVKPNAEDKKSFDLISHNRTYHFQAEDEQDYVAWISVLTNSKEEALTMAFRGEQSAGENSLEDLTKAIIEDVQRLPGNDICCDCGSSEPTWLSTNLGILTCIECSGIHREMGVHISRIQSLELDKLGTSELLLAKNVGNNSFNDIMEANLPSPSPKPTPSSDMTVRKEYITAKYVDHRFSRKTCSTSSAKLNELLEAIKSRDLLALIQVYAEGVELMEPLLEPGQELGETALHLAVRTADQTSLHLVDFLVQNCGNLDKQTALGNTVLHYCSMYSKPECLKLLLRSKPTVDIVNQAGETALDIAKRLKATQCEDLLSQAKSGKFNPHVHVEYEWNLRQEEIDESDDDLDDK
Active calls of the source: *; . = not tested or not shown.

SMILES	LEDGF integ inh	UHRF1 MBD2 ctr	TDP2 absorb	MBD2 inh	ARFGAP1 inh	ASAP1 GAP inh
COc1ccc(Cn2ccc3ccc(-c4ccc5ccn(Cc6ccccc6)c5c4)cc32)cc1	0	-3	5	-2	.	.
CCOc1cccc(=O)c2c(C)n(Cc3ccccc3)c(C)c12	-1	-3	8	0	-2	-9
CCOC(=O)COc1cnc2ccccc2n1	2	22*	3	7	-16	-1
Cc1ccc(NC(=O)CSc2nnc(Cn3cnc4ccccc43)o2)cc1	-2	21*	13	0	-2	-12
C=CCCC1CN(Cc2ccco2)S(=O)(=O)c2c(F)cccc2O1 (centres undefined)	8	-1	-14	-7	4	3
O=C1NC(=Nc2ccc(O)cc2)S/C1=C/c1ccco1	0	1	-2	4	9	-6
COc1cccc(NC(=O)C2CCCN2C(=O)Nc2cccc(F)c2)c1 (centres undefined)	-1	63*	12	3	-6	8
O=c1oc2ccccc2c(NCCO)c1[N+](=O)[O-]	1	41*	-10	1	0	6
O=C(O)c1sc2cc(C(F)(F)F)cnc2c1-c1ccccc1	1	0	7	-1	12	25*
O=C(CSc1nnc(-c2cccnc2)n1-c1ccc(Cl)cc1)Nc1ccc(S(=O)(=O)Nc2nccs2)cc1	1	-2	0	3	.	.
Cc1ccc(NC(=S)N2CCN(c3ccccc3F)CC2)c(C)c1	-1	24*	1	3	8	2
O=C(O)c1cc(S(=O)(=O)Nc2ccc3oc(=O)sc3c2)ccc1O	16*	2	0	1	-7	-4
CC1c2cccn2CCN1S(=O)(=O)c1ccc(F)cc1 (centres undefined)	2	30*	8	6	-7	0
CCOc1ccc(-n2c(COc3ccccc3)nnc2SCc2nc3ccccc3[nH]2)cc1	-2	-1	-6	-2	.	.
N=C1S/C(=C\c2ccc(-c3ccccc3C(=O)O)o2)C(=O)N1c1ccc2c(c1)OCO2	-1	23*	-9	7	12	-1
Cc1cc(C)nc(NS(=O)(=O)c2ccc(NC(=O)c3ccc(S(=O)(=O)N4CC(C)OC(C)C4)cc3)cc2)n1 (centres undefined)	-3	7	-1	8	-5	9
COCCCNC(=O)/C(C#N)=C/c1c(N2CCN(C)CC2)nc2c(C)cccn2c1=O	2	52*	-1	-7	1	0
O=C1CN(C(=O)C2CCCC2)CCN1	-1	63*	-3	0	13	3
CCC1(C(N)=O)CC2C=CC1C2 (centres undefined)	-3	1	-2	0	6	8
COc1ccc(CCNCC(O)COc2ccc(Cl)cc2)cc1OC (centres undefined)	-2	0	11	0	10	-3
COc1ccccc1CNC(=O)COC(=O)c1cc(-c2ccco2)nc2ccccc12	10	31*	5	20*	4	-4
CCN(CC)c1ccc(NS(=O)(=O)c2ccc(-c3ccc(=O)[nH]n3)o2)c(C)c1	15*	-6	4	-1	-4	-3
COC(=O)c1ccc2nc(C3CCCCC3)c(Cc3ccc(OC)cc3C)n2c1	-1	21*	0	9	-2	7
CCCN(C)C1CN(Cc2cn(Cc3cc(C)cc(C)c3)nn2)S(=O)(=O)C1 (centres undefined)	-2	22*	-9	7	0	2
CCN(CC#CCC(O)(c1ccccc1)c1ccccc1)C(C)C	-4	3	3	-1	2	-9
SMILES	LEDGF integ inh	UHRF1 MBD2 ctr	TDP2 absorb	MBD2 inh	ARFGAP1 inh	ASAP1 GAP inh
COCCCNC(=S)N1CCN(c2nc(-c3ccc(F)cc3)cs2)CC1	2	65*	-4	6	18	21
O=C(Nc1ccc(C2=NCCN2)cc1)c1ccc(C(=O)Nc2ccc(C3=NCCN3)cc2)c([N+](=O)[O-])c1	-1	9	1	9	27*	3
Nc1[nH]c2cc(Cl)ccc2c1C(=O)NCCc1ccc(Cl)cc1	-2	-4	0	-7	.	.
O=[n+]1cc(-c2ccc(Cl)cc2)n([O-])c2c1CCC2	-2	-1	16	-6	8	-5
Cc1cccc(NC2=C/C(=N/S(=O)(=O)c3cccs3)c3ccccc3C2=O)c1	2	1	20	-5	12	33*
O=C(CCC(=O)Nc1ccc(F)cc1)N/N=C/c1ccc(O)cc1O	-8	24*	-2	6	-7	-1
O=C1[C@@H](Oc2ccccc2)[C@@H](c2ccncc2)N1c1ccccc1	-3	1	-2	5	16	4
C=CCn1c(COc2ccccc2)nnc1SCC(=O)c1ccc(-c2ccccc2)cc1	-2	-1	-2	0	.	.
COC[C@H]1O[C@]2(c3ccccc3)CO[C@H]1[C@@H](/C=C/c1ccccc1)C2	-1	3	-1	1	.	.
CCN(CC)CCCNC(=O)c1cn(C)c2ccc(S(=O)(=O)N(C)C)cc2c1=O	6	27*	5	8	-2	-8
Cc1cc(=O)[nH]c(SCC(=O)NCc2ccc3c(c2)OCO3)n1	-1	-1	-8	-1	5	-10
C=CCNC1CCC12CCC(c1ccccc1)CC2 (centres undefined)	0	-1	-1	3	.	.
O=C(N/N=C/c1ccc(OC(=O)c2ccccc2Cl)cc1)c1cc(O)cc(O)c1	17*	37*	13	12	10	-1
COC(=O)[C@]12C[C@H](CC(=O)NCC34CC5CC(CC(C5)C3)C4)C(=O)N(Cc3ccccc3)C1=C[C@H](COCc1ccccc1)O[C@@H]2C	-2	-1	1	1	.	.
O=C(NC1CCN(Cc2ccccc2)CC1)c1cccc(OC(F)F)c1	-1	0	-7	-2	8	8
Cc1ccc(C(=O)Nc2ccc(C(=O)O)cc2NC(=O)c2ccc(C)cc2)cc1	27*	0	-8	2	14	2
FC(F)(F)c1cccc(Cn2ccc3ccc(-c4ccc5ccn(Cc6cccc(C(F)(F)F)c6)c5c4)cc32)c1	-4	1	3	-2	.	.
Cc1cc(NC(=O)CSc2ccc(-c3ccc4c(c3)OCO4)nn2)no1	4	5	0	2	-3	-1
CC(C)C[C@@H](CN)NC(=O)c1nc[nH]c1C(=O)N[C@@H](Cc1c[nH]c2ccccc12)C(=O)CNC[C@H](C)NC(=O)c1nc[nH]c1C(=O)N[C@@H](CC(=O)O)C(=O)O	6	22*	0	7	6	-4
O=C(CN1CCN(c2ccc(F)cc2)CC1)Nc1ccc(F)c(F)c1	3	18	-10	4	5	18

Source: PubChem (The Scripps Research Institute Molecular Screening Center)
